ERAP1 inh: human ERAP1 aminopeptidase inhibitors, primary screen, biochemical, single point, plate reader. 340,000 compounds, 0.15% hits. inhibition, % at 10.7 µM. recombinant ERAP1, Leu-AMC fluorescence, 60 min. Endoplasmic reticulum aminopeptidase 1 (Homo sapiens), Q9NZ08. AID 652197, 2013;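 active = mean replicate inhibition of at least 30%, or all replicates individually reaching that 30% level; inactive = mean below 30% and not every replicate reaching it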;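 note: 0% = neutral control wells and 100% = L-leucinethiol positive control wells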
DENV2 CPE rescue: inhibitors of DENV2 cytopathic effect, primary screen, cell-based, plate reader, single concentration; DENV2-infected cells, cytopathic effect rescue; AID 651640, 2012; 350,000 compounds, 1.7% hits; CPE inhibition, % at 9.99 µM; in the data active = CPE inhibition above about 20%, passing the limit was not always enough; inconclusive = no clear call, values can overlap the other calls; tested in BHK-21 cells;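 note: 0% = median of neutral control wells and 100% = median of positive control wells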
SIRT5 inh: SIRT5 desuccinylase inhibitors, primary screen, biochemical, fluorescence imaging, single point, set 5. Purified SirT5, succinyl-peptide AMC, trypsin-coupled fluorescence. AID 652115, 2013. 330,000 compounds, 1.1% hits. inhibition, % at 15 µM; in the data active = inhibition above about 15%; inconclusive = no clear call, values can overlap the other calls
Target sequence (Q9NXA8 whole entry, looked up): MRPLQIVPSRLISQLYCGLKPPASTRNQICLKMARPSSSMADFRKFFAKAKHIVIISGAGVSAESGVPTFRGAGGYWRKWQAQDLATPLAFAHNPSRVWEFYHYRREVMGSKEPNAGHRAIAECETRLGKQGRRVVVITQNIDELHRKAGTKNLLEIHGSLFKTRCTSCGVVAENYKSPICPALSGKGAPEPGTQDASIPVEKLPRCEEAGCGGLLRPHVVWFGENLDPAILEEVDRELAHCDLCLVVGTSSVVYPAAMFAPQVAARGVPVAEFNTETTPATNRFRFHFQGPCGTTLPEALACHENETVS
PglD DTNB: C. jejuni PglD acetyltransferase inhibitors, primary screen, biochemical, DTNB colorimetric, single point | 360,000 compounds, 0.098% hits | purified PglD enzyme, DTNB colorimetric CoA detection | inhibition, % at 12.5 µM; in the data active = inhibition above about 16%, passing the limit was not always enough; inconclusive = no clear call, values can overlap the other calls
E-sel inducer: E-selectin induction in HUVECs, primary screen, imaging, HUVEC, immunofluorescence imaging, single point. normalized: neutral wells 0, TNF-alpha wells 100. activation, % at 7.58 µM. 260,000 compounds, 0.37% hits. AID 686992, 2013;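 active = mean E-selectin-positive cell signal at least 10% of the positive control, reached in at least 60% of replicates, without over 20% cell loss; inconclusive = no rule given, readout overlaps actives, possibly toxicity-flagged; inactive = the rest, including those meeting only one limit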
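Read-out basis: % PE-positive cells; Test system: HUVEC primary endothelial cells; Technique: immunofluorescence imaging; Dosing: single-point compound dose.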
Numbers without * were called inactive; u = inconclusive; x = no result shown; ! = not confirmed by another sample. An excerpt weighted towards active compounds, which were near 2.5% of everything screened.

SMILES	ERAP1 inh	DENV2 CPE rescue	SIRT5 inh	PglD DTNB	E-sel inducer
CC(C)[C@@H](C(=O)N[C@@H](CCc1ccc(O)cc1)C(=O)O)N(C)C(=O)[C@H](CO)NC(=O)[C@@H](O)[C@H](N)CCCCCCCCl	62*	0	-1	3	x
Cc1ccccc1Nc1nc(=O)c2cc([N+](=O)[O-])ccc2s1	x	x	x	0	x
CSc1ccccc1OCc1cc(C(=O)N(C)C2CCCc3ccccc32)no1 (stereo unspecified)	0	8	20*	-2	x
COc1ccc(S(=O)(=O)N(C)C[C@H]2OCCCC[C@H](C)Oc3ccc(NS(=O)(=O)c4ccc(F)cc4)cc3C(=O)N([C@@H](C)CO)C[C@H]2C)cc1	1	-3	23*	-2	0
Cc1ccc(S(=O)(=O)N2[C@@H](c3ccccc3)C(C(=O)O)=CC[C@H]2c2ccc(Cl)cc2)cc1	-1	15	26*	5	0
COc1ccccc1N1CCN(C2CCCN(Cc3c(F)cccc3F)C2)CC1 (stereo unspecified)	-2	-7	-1	0	0
O=C(CN1CCOCC1)NCC[C@@H]1CC[C@@H](NC(=O)Cc2ccccn2)[C@H](CO)O1	1	-2	-1	-1	0
NC(=NCCc1ccccc1)NS(=O)(=O)c1ccc(F)cc1	x	x	x	7	0
CCCCCN(C(=O)CCc1cn(CCCCC)c2ccccc12)c1ccc(N(C)c2ccccn2)cc1	0	-16	x	x	0
C/C=C/c1ccc2c(c1)O[C@@H](CN(C)C(=O)Cc1ccccc1)[C@@H](C)CN([C@H](C)CO)S2(=O)=O	-2	0	-2	7	0
CCOC(=O)C(=CNc1nc2ccc(C(=O)OCC)cc2s1)C(=O)OCC	-2	18	-3	5	0
COc1ccccc1/C=C/c1nc(S(=O)(=O)c2ccccc2)c(N2CCC(C(N)=O)CC2)o1	1	-2	17*	-1	x
Cc1c(C)c2ccc(O)c(CN3CCN(C)CC3)c2oc1=O	31*	7	-130	-2	x
Cc1cc(Br)ccc1SCC(=O)OC/C(O)=C(\C#N)c1nc2ccccc2[nH]1	-1	5	21*	x	x
CC(C)CC(=O)NCc1ccc2[nH]c3c(c2c1)CCCC3	5	-13	2	-4	x
CS(=O)(=O)N1[C@H](C#N)[C@H](c2ccc(C#Cc3cccc(F)c3)cc2)[C@H]1CO	-3	2	10	-2	0
O=C(C[C@H]1C[C@H]2c3cc(NS(=O)(=O)c4ccc(F)cc4)ccc3O[C@H]2[C@@H](CO)O1)NCCc1ccccc1	-2	59*	1	1	-1
O=C(CSc1nc(NS(=O)(=O)c2ccccc2)cc(=O)[nH]1)Nc1ccc(F)cc1	x	x	x	25*	x
Cn1c(-c2ccccc2)cc(=O)c2ccccc21	x	x	x	6	x
C[C@@H]1CN([C@@H](C)CO)C(=O)Cc2cc(NC(=O)CCCCCC(=O)Nc3ccccc3N)ccc2O[C@H]1CN(C)CC1CC1	2	21*	1	x	0
CCCNC(=O)N1[C@@H]2CNC[C@H]1C2c1ccc(-c2ccc(C)cc2)cc1 (stereo partly specified)	x	38*	x	x	0
O=C(NCc1ccccc1F)C1CCC(=O)N(Cc2ccc(Cl)cc2)C1 (stereo unspecified)	-7	1	0	0	x
COCCOC(=O)N1C(=O)[C@@]2(c3cc(C#Cc4ccc(OC)cc4)ccc31)[C@H](c1ccccc1OCCO)N1[C@H](c3ccccc3)[C@H](c3ccccc3)OC(=O)[C@H]1[C@@H]2C(=O)NC[C@H](O)c1ccccc1	1	4	-6	-7	x
CCN(C)C1CN(Cc2cn(Cc3ccccc3)nn2)S(=O)(=O)C1 (stereo unspecified)	0	21*	-1	x	0
COc1cccc(-c2ccc(C3[C@H]4CNC[C@@H]3N4C(=O)Nc3ccc(C(F)(F)F)cc3)cc2)c1 (stereo partly specified)	x	33*!	x	x	0
